ChEMBL document CHEMBL1671663, “In vivo characterization of the peptide deformylase inhibitor LBM415 in murine infection models” (Antimicrob Agents Chemother, 2009)
Values after ≈ are worked out from the molar mass of the structure shown. Active and inactive are the calls of the source. No cut-off for these calls is given here.

Key:
Staphylococcus aureus [1] = assay: Antimicrobial activity against methicillin-susceptible Staphylococcus aureus ATCC 49951 by broth microdilution method; format: functional
Summary of the method: (§1)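 MICs determined by broth microdilution following CLSI guidelines. Inocula came from overnight Mueller-Hinton broth (ATCC 49951, NB01021) or overnight Trypticase soy agar culture (ATCC 6301). ATCC 6303 and ATCC 700677 came from a 5-h log culture in Todd-Hewitt broth–30% horse serum.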

[2] = Bioavailability in CD1 mouse at 20 mg/kg, po by liquid chromatography/mass spectroscopy; details: in vivo
Mus musculus [3] = assay: Drug concentration at time zero in CD1 mouse at 5 mg/kg, iv by liquid chromatography/mass spectroscopy; format: ADME, organism-based; set-up: dose 5 mg/kg, route intravenous; details: in vivo
Summary of the method: (§2)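 CD1 mice given 20 mg/kg p.o. or 5 mg/kg i.v.; blood sampled from three mice per time point, first at 0.083 h (i.v.) or 0.25 h (p.o.), last at 24 h. Plasma separated by centrifugation (10,000 rpm, 10 min, 4°C), stored at −80°C, assayed by LC/MS. Mean concentration-time course used for parameters; F from ratio of dose-normalized AUCs; C0 extrapolated from i.v. curve.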

[4] = Clearance in CD1 mouse at 5 mg/kg, iv by liquid chromatography/mass spectroscopy; format: ADME, organism-based; set-up: dose 5 mg/kg, route intravenous; details: in vivo; summary of the method: as §2
Staphylococcus aureus [5] = assay: Antimicrobial activity against methicillin susceptible Staphylococcus aureus ATCC 49951 infected in sc dosed NMRI mouse treated 1 and 5 hrs post infection; format: functional; details: ATCC 49951, sc
Summary of the method: (§3)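 Intraperitoneal infection (0.3 ml/mouse, 10 to 100 times minimal lethal dose) with inoculum in 0.86% NaCl; ATCC 49951 grown overnight in Mueller-Hinton broth (1.7 × 10^7 to 2.2 × 10^7 CFU/mouse), ATCC 13709 in tryptic soy broth (7.3 × 10^7 to 2 × 10^8 CFU/mouse). Groups of 5 to 6 mice, typically three doses, treated 1 and 5 h postinfection; vehicle controls. ED50 by probit analysis of day-8 survival.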

Staphylococcus aureus [6] = assay: Antimicrobial activity against methicillin susceptible Staphylococcus aureus ATCC 49951 infected in po dosed NMRI mouse treated 1 and 5 hrs post infection; format: functional; details: ATCC 49951, po; summary of the method: as §3
Staphylococcus aureus [7] = assay: Antimicrobial activity against multiple drug resistant Staphylococcus aureus NB01021 infected in immunocompetent NMRI mouse soft tissue infection model assessed as reduction in thigh bacterial load at 5.6 mg/kg, po administered thrice a day for 2 days; format: functional
Summary of the method: (§4)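 Thigh infection: 50 µl of freshly prepared NB01021 suspension (3.8 × 10^6 CFU/thigh) injected intramuscularly into the left hind thigh of female NMRI mice (20–23 g). Oral doses at 0, 4, 8, 24, 28, 32 h; vehicle controls. Thighs excised 18 h after last dose, homogenized in saline and plated on blood agar (detection limit 100 CFU/thigh). Medians compared to controls by Mann-Whitney rank sum test.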

Staphylococcus aureus [8] = assay: Antimicrobial activity against methicillin susceptible Staphylococcus aureus ATCC 13709 infected in po dosed NMRI mouse treated 1 and 5 hrs post infection; format: functional; details: ATCC 13709, po; summary of the method: as §3
Staphylococcus aureus [9] = assay: Antimicrobial activity against methicillin-resistant Staphylococcus aureus NB01021 by broth microdilution method; format: functional; summary of the method: as §1
Streptococcus pneumoniae [10] = assay: Antimicrobial activity against Streptococcus pneumoniae ATCC 6301 by broth microdilution method; format: functional; summary of the method: as §1
Streptococcus pneumoniae [11] = assay: Antimicrobial activity against Streptococcus pneumoniae ATCC 6303 infected in po dosed BALB/c mouse pneumonia model assessed as complete eradication of bacteria administered twice daily 3 days starting 16 hrs post infection; format: functional
Summary of the method: (§5)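 Anesthetized (ketamine/xylazine) female BALB/c mice (19 to 22 g) inoculated intranasally with 50 µl log-phase culture (1.4 × 10^5 CFU/mouse). Oral treatment, six mice per group, at 16, 27, 40, 51, 64 and 75 h postinfection; vehicle controls. Lungs harvested one day after last dose, homogenized, plated; log10 CFU/lung. Deaths assigned 9 log10 CFU/lung; Kruskal-Wallis with Dunn's test versus control.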

Staphylococcus aureus [12] = assay: Antimicrobial activity against multiple drug resistant Staphylococcus aureus NB01021 infected in immunocompetent NMRI mouse soft tissue infection model assessed as reduction in thigh bacterial load at 50 mg/kg, po administered thrice a day for 2 days; format: functional; summary of the method: as §4
[13] = AUC in CD1 mouse at 5 mg/kg, iv by liquid chromatography/mass spectroscopy; format: ADME, organism-based; set-up: dose 5 mg/kg, route intravenous; details: plasma; summary of the method: as §2
Streptococcus pneumoniae [14] = assay: Antimicrobial activity against multiple drug-resistant Streptococcus pneumoniae ATCC 700677 by broth microdilution method; format: functional; summary of the method: as §1
Streptococcus pneumoniae [15] = assay: Antimicrobial activity against Streptococcus pneumoniae ATCC 6303 infected in BALB/c mouse pneumonia model assessed as reduction in lung bacterial load at 80 mg/kg, po administered twice daily 3 days starting 16 hrs post infection; format: functional; summary of the method: as §5
Mus musculus [16] = assay: Cmax in CD1 mouse at 20 mg/kg, po by liquid chromatography/mass spectroscopy; format: ADME, organism-based; set-up: dose 20 mg/kg, route oral; details: in vivo; summary of the method: as §2
Streptococcus pneumoniae [17] = assay: Antimicrobial activity against multiple drug resistant Streptococcus pneumoniae ATCC 700677 infected in sc dosed BALB/c mouse administered twice daily for 3 days; format: functional; details: ATCC 700677, sc, 72 h
Summary of the method: (§6)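 Female BALB/c mice (19–23 g) infected intraperitoneally with ATCC 700677 from a 5-h Todd-Hewitt–30% horse serum log culture, suspended in 5% hog mucin, 1.5 × 10^7 to 2 × 10^7 CFU/mouse. Groups of 5–6, typically three dose levels; vehicle controls. Dosed 1, 5, 17, 27, 42, 51 h post-infection. ED50 from day-8 survival by probit analysis, with 95% CI.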

Streptococcus pneumoniae [18] = assay: Antimicrobial activity against Streptococcus pneumoniae ATCC 6303 infected in BALB/c mouse pneumonia model assessed as reduction in lung bacterial load at 20 mg/kg, po administered twice daily 3 days starting 16 hrs post infection; format: functional; summary of the method: as §5
[19] = Tmax in CD1 mouse at 20 mg/kg, po by liquid chromatography/mass spectroscopy; format: ADME, organism-based; set-up: dose 20 mg/kg, route oral; details: in vivo; summary of the method: as §2
Streptococcus pneumoniae [20] = assay: Antimicrobial activity against multiple drug resistant Streptococcus pneumoniae ATCC 700677 infected in po dosed BALB/c mouse administered twice daily for 3 days; format: functional; details: ATCC 700677, po, 72 h; summary of the method: as §6
Streptococcus pneumoniae [21] = assay: Antimicrobial activity against Streptococcus pneumoniae ATCC 6301 infected in po dosed NMRI mouse administered thrice daily for 4 days; details: ATCC 6301, po, 96 h
Staphylococcus aureus [22] = assay: Antimicrobial activity against multiple drug resistant Staphylococcus aureus NB01021 infected in immunocompetent NMRI mouse soft tissue infection model assessed as reduction in thigh bacterial load at 16.7 mg/kg, po administered thrice a day for 2 days; format: functional; summary of the method: as §4
Streptococcus pneumoniae [23] = assay: Antimicrobial activity against Streptococcus pneumoniae ATCC 6303 infected in BALB/c mouse pneumonia model assessed as complete eradication of bacteria at 40 mg/kg, po administered twice daily 3 days starting 16 hrs post infection; format: functional, organism-based; set-up: dose 40 mg/kg; summary of the method: as §5
Streptococcus pneumoniae [24] = assay: Antimicrobial activity against Streptococcus pneumoniae ATCC 6303 infected in BALB/c mouse pneumonia model assessed as reduction in lung bacterial load at 40 mg/kg, po administered twice daily 3 days starting 16 hrs post infection; format: functional; summary of the method: as §5
[25] = AUC in CD1 mouse at 20 mg/kg, po by liquid chromatography/mass spectroscopy; format: ADME, organism-based; set-up: dose 20 mg/kg, route oral; details: plasma; summary of the method: as §2
[26] = Volume of distribution at steady state in CD1 mouse at 5 mg/kg, iv by liquid chromatography/mass spectroscopy; format: ADME, organism-based; set-up: dose 5 mg/kg, route intravenous; details: in vivo, read-out: Vdss; summary of the method: as §2
Streptococcus pneumoniae [27] = assay: Antimicrobial activity against Streptococcus pneumoniae ATCC 6303 by broth microdilution method; format: functional; summary of the method: as §1
Staphylococcus aureus [28] = assay: Antimicrobial activity against methicillin-resistant Staphylococcus aureus NB01021 infected in po dosed BALB/c mouse administered 0, 4, 23 hrs post infection; format: functional
Summary of the method: (§7)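 Female BALB/c mice (19–23 g) infected intraperitoneally with MRSA NB01021 in 5% hog gastric mucin, 2.1 × 10^7 to 2.8 × 10^7 CFU/mouse (0.3 ml), 10–100× minimal lethal dose. Three dose levels, groups of 5–6; vehicle controls. Treatment 0, 4 and 23 h post-infection. Observed 8 days; ED50 with 95% CI by probit analysis of day-8 survival.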

Staphylococcus aureus [29] = assay: Antimicrobial activity against methicillin-susceptible Staphylococcus aureus ATCC 13709 by broth microdilution method; format: functional
Summary of the method: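 MIC by broth microdilution following CLSI guidelines.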

Staphylococcus aureus [30] = assay: Antimicrobial activity against methicillin-resistant Staphylococcus aureus NB01021 infected in sc dosed BALB/c mouse administered 0, 4, 23 hrs post infection; format: functional; summary of the method: as §7

Row | Compound | MIC (Staphylococcus aureus [1]) | ED50 (Staphylococcus aureus [5]) | ED50 (Staphylococcus aureus [6]) | ED50 (Staphylococcus aureus [8]) | MIC (Staphylococcus aureus [9]) | MIC (Streptococcus pneumoniae [10]) | MIC (Streptococcus pneumoniae [14]) | ED50 (Streptococcus pneumoniae [20]) | ED50 (Streptococcus pneumoniae [21]) | MIC (Streptococcus pneumoniae [27]) | ED50 (Staphylococcus aureus [28]) | MIC (Staphylococcus aureus [29]) | other results
1 | CCCC[C@H](CN(O)C=O)C(=O)N1CCC[C@H]1C(=O)Nc1ccc(F)c[n+]1[O-] | 0.125 µg/mL (≈ 0.315 µM) | 1.1 mg/kg | 2.3 mg/kg | 13.2 mg/kg | 2 µg/mL (≈ 5.05 µM) | 0.125 µg/mL (≈ 0.315 µM) | 0.5 µg/mL (≈ 1.26 µM) | 36.6 mg/kg | 6.4 mg/kg | 2 µg/mL (≈ 5.05 µM) | 5.9 mg/kg | 4 µg/mL (≈ 10.1 µM) | bioavailability [2]: 53%; Drug uptake (Mus musculus [3]): 5361 ng/mL; clearance [4]: 30.8 mL/min/kg; log10cfu (Staphylococcus aureus [7]): 6.3; ED50 (Streptococcus pneumoniae [11]): 23.3 mg/kg; log10cfu (Staphylococcus aureus [12]): 3.6; AUC [13]: 2690 ng·h/mL; log10cfu (Streptococcus pneumoniae [15]): 2.3; Cmax (Mus musculus [16]): 4250 ng/mL; ED50 (Streptococcus pneumoniae [17]): 4.8 mg/kg; log10cfu (Streptococcus pneumoniae [18]): 5.1; Tmax [19]: 30 min; log10cfu (Staphylococcus aureus [22]): 5.6; Activity (Streptococcus pneumoniae [23]): Active; log10cfu (Streptococcus pneumoniae [24]): <2; AUC [25]: 5700 ng·h/mL; Vd [26]: 3.12 L/kg; ED50 (Staphylococcus aureus [30]): 0.7 mg/kg
2 | CC1(C)S[C@@H]2[C@H](NC(=O)[C@H](N)c3ccc(O)cc3)C(=O)N2[C@H]1C(=O)O [AMOXICILLIN] | 0.5 µg/mL (≈ 1.37 µM) | – | – | – | 128 µg/mL (≈ 350 µM) | 0.03 µg/mL (≈ 0.0821 µM) | 4 µg/mL (≈ 10.9 µM) | – | – | 0.03 µg/mL (≈ 0.0821 µM) | > 50 mg/kg | 1 µg/mL (≈ 2.74 µM) | –
3 | CC[C@H]1OC(=O)[C@H](C)[C@@H](O[C@H]2C[C@@](C)(OC)[C@@H](O)[C@H](C)O2)[C@H](C)[C@@H](O[C@@H]2O[C@H](C)C[C@H](N(C)C)[C@H]2O)[C@](C)(OC)C[C@@H](C)C(=O)[C@H](C)[C@@H](O)[C@]1(C)O [CLARITHROMYCIN] | 1 µg/mL (≈ 1.34 µM) | 1.2 mg/kg | 7.7 mg/kg | 8.7 mg/kg | > 64 µg/mL | 0.015 µg/mL (≈ 0.0201 µM) | 32 µg/mL (≈ 42.8 µM) | > 60 mg/kg | 2.1 mg/kg | 0.03 µg/mL (≈ 0.0401 µM) | – | 0.5 µg/mL (≈ 0.668 µM) | –
4 | CC(=O)NC[C@H]1CN(c2ccc(N3CCOCC3)c(F)c2)C(=O)O1 [LINEZOLID] | 1 µg/mL (≈ 2.96 µM) | 7.4 mg/kg | 7 mg/kg | 10.3 mg/kg | 1 µg/mL (≈ 2.96 µM) | – | 0.25 µg/mL (≈ 0.741 µM) | – | 5.6 mg/kg | – | 2 mg/kg | 1 µg/mL (≈ 2.96 µM) | –
